Experimental data taken from PMC3880198 (Melanoma research, 2012).
Read-outs that look alike come from different tables or passages of the source. Marks after values point to notes of the source that are not given here.

Legend:
advanced melanoma [1] = settings: five of 32 treated patients with advanced melanoma; cited from earlier work
[2] = cited from earlier work
[3] = system: melanoma and endothelial cells; settings: combination of cilengitide and temozolomide, in vitro; cited from earlier work
clinical = test: clinical; design: species or system human; settings: in vivo; for Mean cilengitide concentration / level at 2 h / level at 4 h / level at 24 h: human, iv; for level at 2 h / level at 4 h / level at 24 h: Mean cilengitide concentration
metastatic melanoma [4] = format: in vivo, human; settings: for Median PFS in weeks (95% CI) / PFS rate at 8 weeks (95% CI): Kaplan-Meier estimate; for Best tumor response: PR / Best tumor response: SD / Best tumor response: CR: RECIST
integrin αvβ3 [5] = test: Tumoral αvβ3 expression by IHC staining; format: in vivo, human
Method in brief: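 Core-needle or skin punch tumor biopsies 5-7 days pre-treatment and cycle 1 day 8, within 6 h post-infusion. IHC with anti-αvβ3 LM 609; consensus grading by two pathologists on % positive cells (0 none; +1 1-10%; +2 11-25%; +3 26-75%; +4 >75%). Paired t-test, pre vs post.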

integrin αvβ3 [6] = settings: inhibits binding of the integrin to vitronectin; cited from earlier work
[7] = system: bFGF- and VEGF-mediated angiogenesis; settings: chorioallantoic membrane model; ref Cilengitide, Investigators Brochure; cited from earlier work
melanoma = settings: combination of cilengitide and temozolomide, in vivo; cited from earlier work
glioblastoma = settings: in combination with temozolomide and radiation therapy; cited from earlier work
[8] = system: recurrent glioblastoma multiforme (GBM); settings: 81 patients with GBM; cited from earlier work
[9] = system: recurrent malignant glioma; settings: at 360 mg/m^2 and 2,400 mg/m^2; cited from earlier work
[10] = cited from earlier work; remark: listed apart in the source
[11] = system: patients with metastatic melanoma; test: Toxicity evaluation; settings: both doses (500 mg and 2,000 mg i.v. twice weekly)
advanced melanoma [12] = settings: cited from earlier work
metastatic melanoma [13] = settings: cited from earlier work
[14] = among eight patients with matching samples and detectable αvβ3 at baseline

Molecule: CNC(=O)c1ccccc1Sc1ccc2c(/C=C/c3ccccn3)n[nH]c2c1 [axitinib]
- Objective clinical response (advanced melanoma [1]): 16%

Molecule: CC(C)[C@H]1C(=O)N[C@@H](CCCNC(=N)N)C(=O)NCC(=O)N[C@@H](CC(=O)O)C(=O)N[C@H](Cc2ccccc2)C(=O)N1C [cilengitide, Cilengitide]
- Half-life [2]: less than 5 hours
- Half-life ([2]; doses of 120-1,200 mg/m^2, phase I trials): 2.3 to 4.0 h
- Maximum-tolerated dose ([2]; phase I trials): has not been established
- Antiproliferative effects of the combination [3]: synergistic antiproliferative effects
- Mean cilengitide concentration (clinical; 500 mg, 2 h): 17.6 µg/mL
- Mean cilengitide concentration (clinical; 500 mg, 4 h): 8.75 µg/mL
- level at 2 h (clinical; 500 mg): 18200 ng/mL
- level at 4 h (clinical; 500 mg): 8250 ng/mL
- level at 24 h (clinical; 500 mg): 40 ng/mL
- Mean cilengitide concentration (clinical; 2000 mg, 2 h): 65.8 µg/mL
- Mean cilengitide concentration (clinical; 2000 mg, 4 h): 30.5 µg/mL
- Mean cilengitide concentration (clinical; 2000 mg, 24 h): 0.58 µg/mL
- level at 2 h (clinical; 2000 mg): 73200 ng/mL
- level at 4 h (clinical; 2000 mg): 35900 ng/mL
- level at 24 h (clinical; 2000 mg): 710 ng/mL
- Accumulation after repeated biweekly doses (clinical): No accumulation was observed
- Increases in plasma concentrations at the given time points with dose (clinical): dose proportional
- Response rate (CR+PR) (metastatic melanoma [4]; 500-mg dose (n=14)): 0%
- Median PFS in weeks (95% CI) (metastatic melanoma [4]; 500-mg dose (n=14)): 8.0 weeks
- PFS rate at 8 weeks (95% CI) (metastatic melanoma [4]; 500-mg dose (n=14)): 14% (4-52%)
- Best tumor response: PR (metastatic melanoma [4]; 500-mg dose (n=14)): 0
- Best tumor response: SD (metastatic melanoma [4]; 500-mg dose (n=14)): 2(14%)
- Best tumor response: CR (metastatic melanoma [4]; 500-mg dose i.v. twice weekly (n=14)): 0
- Response rate (CR+PR) (metastatic melanoma [4]; 2,000-mg dose (n=12)): 8%
- Median PFS in weeks (95% CI) (metastatic melanoma [4]; 2,000-mg dose (n=12)): 7.9 weeks
- Best tumor response: SD (metastatic melanoma [4]; 2,000-mg dose (n=12)): 0
- Best tumor response: PR (metastatic melanoma [4]; 2,000-mg dose (n=12), patient initially progressed after 4 weeks): 1 (8%) ^†
- Best tumor response: CR (metastatic melanoma [4]; 2,000-mg dose i.v. twice weekly (n=12)): 0
- Response rate (CR+PR) (metastatic melanoma [4]; Overall patients (n=26)): 4%
- Median PFS in weeks (95% CI) (metastatic melanoma [4]; Overall patients (n=26)): 8.0 (7.9-8.1) weeks
- PFS rate at 8 weeks (95% CI) (metastatic melanoma [4]; Overall patients (n=26)): 12% (4-33%)
- Best tumor response: CR (metastatic melanoma [4]; Overall patients (n=26)): 0
- Best tumor response: PR (metastatic melanoma [4]; Overall patients (n=26)): 1 (4%) ^†
- Best tumor response: SD (metastatic melanoma [4]; Overall patients (n=26)): 2(8%)
- Clinical efficacy as single agent (metastatic melanoma [4]; dose up to 2,000 mg twice weekly, metastatic melanoma): minimal clinical efficacy
- Patients free of disease progression per RECIST at 8 weeks (metastatic melanoma [4]; of 26 treated patients): three
- Increase in the sum of the largest diameters of five target lesions after one treatment cycle (metastatic melanoma [4]; single patient, 2,000 mg, later partial response): 28%
- Patients in whom αvβ3 expression decreased (integrin αvβ3 [5]; [14]): five
- Patients in whom αvβ3 expression increased (integrin αvβ3 [5]; [14]): none
- Overall tumoral αvβ3 expression with cilengitide treatment (integrin αvβ3 [5]; baseline vs day 8, 17 matching samples, paired t-test P=0.05): decreased
- Binding to integrin αvβ3 (nanomolar range) (integrin αvβ3 [6]): ~ 2 nM
- Cytokine-induced bFGF- and VEGF-mediated angiogenesis [7]: blocked
- Tumor reduction (melanoma): more effective tumor reduction compared with temozolomide alone
- 6-month PFS rate (glioblastoma): 69%
- 12-month PFS rate (glioblastoma): 33%
- Median PFS (glioblastoma): 8.0 months
- Median OS duration [8]: 9.9 months
- Response in patients with recurrent malignant glioma [9]: Complete responses were reported
- Concentration noted to be active in preclinical studies (biologically active level) [10]: 11-13 μg/mL
- Tolerability [11]: well tolerated

Molecule: CN(C)/N=N/c1[nH]cnc1C(N)=O [dacarbazine]
- Estimated PFS rate at 8 weeks (advanced melanoma [12]): approximately 40%

B1: etaracizumab (antibody, chains of the INN, looked up, V domains shown)
VH: QVQLVESGGGVVQPGRSLRLSCAASGFTFSSYDMSWVRQAPGKGLEWVAKVSSGGGSTYYLDTVQGRFTISRDNSKNTLYLQMNSLRAEDTAVYYCARHLHGSFASWGQGTTVTVSS
VL: EIVLTQSPATLSLSPGERATLSCQASQSISNFLHWYQQRPGQAPRLLIRYRSQSISGIPARFSGSGSGTDFTLTISSLEPEDFAVYYCQQSGSWPLTFGGGTKVEIK
- Patients with a clinical response (metastatic melanoma [13]; combination arm with dacarbazine): 12.7%
- Patients with a clinical response (metastatic melanoma [13]; etaracizumab alone, 57 patients): none
